Measured values: ChEMBL document CHEMBL3425447, “Discovery of Orally Available Runt-Related Transcription Factor 3 (RUNX3) Modulators for Anticancer Chemotherapy by Epigenetic Activation and Protein Stabilization” (J Med Chem, 2015)

Key:
Histone deacetylase = assay: Inhibition of HDAC in human HeLa cell nuclear extract using Fluor de Lys as substrate incubated with compound for 30 mins by microtiter-plate reading flourimeter analysis; type: protein assay
C2C12 = assay: Induction of RUNX transcriptional activation in mouse C2C12-6xOSE2 cells at 1 uM after 24 hrs by luciferase reporter assay relative to FGF-2; type: functional
Procedure, shortened: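 C2C12-6xOSE stable cells grown in DMEM with 10% FBS at 37°C, 5% CO2. Seeded at 1 × 10^4 cells/well; next day treated with compound or FGF-2 (1 µM each). After 24 h, luciferase measured with Bright-Glo. Activity expressed as percent of the FGF-2 positive-control response.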

[1] = Growth inhibition of human PC3 cells after 5 days by sulforhodamine B assay; type: functional; settings: PC-3, 120 h
MDA-MB-231 = assay: Growth inhibition of human MDA-MB-231 cells after 5 days by sulforhodamine B assay; type: functional; settings: MDA-MB-231, 120 h
ACHN = assay: Growth inhibition of human ACHN cells after 5 days by sulforhodamine B assay; type: functional; settings: 120 h
[2] = Growth inhibition of human HCT15 cells after 5 days by sulforhodamine B assay; type: functional; settings: HCT-15, 120 h
NCI-H23 = assay: Growth inhibition of human NCI-H23 cells after 5 days by sulforhodamine B assay; type: functional; settings: NCI-H23, 120 h
[3] = Growth inhibition of human NUGC3 cells after 5 days by sulforhodamine B assay; type: functional; settings: NUGC-3, 120 h
HEK293 [4] = assay: Induction of myc-tagged RUNX3 acetylation in human HEK293 cells assessed as acetylated RUNX3 level at 1 uM after 24 hrs by immunoprecipitation analysis relative to TSA; type: functional
Procedure, shortened: (§1)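 HEK293 cells (DMEM, 10% FBS) transfected with myc-RUNX3 vector using Lipofectamine 2000. Next day treated at 1 µM for 24 h. Lysates (HEPES pH 7.5, NP-40 buffer) immunoprecipitated with anti-myc antibody and protein G beads at 4°C. Immunoprecipitates western-blotted with anti-acetylated lysine antibody; relative acetylated RUNX3 quantified.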

HEK293 [5] = assay: Induction of myc-tagged RUNX3 acetylation in human HEK293 cells assessed as RUNX3 level at 1 uM after 24 hrs by immunoprecipitation analysis relative to TSA; type: functional; procedure, shortened: as §1
[6] = Metabolic stability in mouse liver microsomes assessed as compound remaining at 1 uM after 30 mins by LC-ESI/MS/MS analysis in absence of NADPH; type: ADME; settings: read-out: Stability
Procedure, shortened: (§2)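 Compound at 1 µM incubated in triplicate with pooled mouse liver microsomes (0.5 mg/ml final) in 0.1 M potassium phosphate, pH 7.4, at 37°C, with or without 1 mM NADPH. Reactions stopped at 0 and 30 min with ice-cold acetonitrile containing internal standard. After centrifugation, supernatant analyzed by LC-ESI/MS/MS; percent remaining from analyte/IS peak-area ratios. Buspirone served as positive control.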

[7] = Metabolic stability in mouse liver microsomes assessed as compound remaining at 1 uM after 30 mins byLC-ESI/MS/MS analysis in presence of NADPH; type: ADME; settings: read-out: Stability; procedure, shortened: as §2
[8] = Metabolic stability in rat liver microsomes assessed as compound remaining at 1 uM after 60 mins by LC-ESI/MS/MS analysis in absence of NADPH; type: ADME; settings: read-out: Stability
Procedure, shortened: (§3)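 Rat or human liver microsomes (0.5 mg/ml) incubated with test compound (1 µM) at 37°C for 60 min, with or without NADPH or UDPGA cofactor, n = 2–3. Percent parent remaining quantified by LC-ESI/MS/MS.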

[9] = Metabolic stability in rat liver microsomes assessed as compound remaining at 1 uM after 60 mins byLC-ESI/MS/MS analysis in presence of NADPH; type: ADME; settings: read-out: Stability; procedure, shortened: as §3
[10] = Metabolic stability in rat liver microsomes assessed as compound remaining at 1 uM after 60 mins by LC-ESI/MS/MS analysis in absence of UDPGA; type: ADME; settings: read-out: Stability; procedure, shortened: as §3
[11] = Metabolic stability in rat liver microsomes assessed as compound remaining at 1 uM after 60 mins by LC-ESI/MS/MS analysis in presence of UDPGA; type: ADME; settings: read-out: Stability; procedure, shortened: as §3
[12] = Retention time of the compound by HPLC analysis; type: physicochemical
NCI-H460 [13] = assay: Antitumor activity against human NCI-H460 cells xenografted in BALB/c nude mouse assessed as reduction in tumor weight at 20 mg/kg, po administered daily for 2 weeks measured every 2 or 3 days for 14 days; type: functional
Procedure, shortened: (§4)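 Female SPF BALB/c nude mice, 6 weeks old, injected subcutaneously in the flank with NCI-H460 cells (3 × 10^7/animal). At tumor volume 50–80 mm3, randomized four per group. Dosed orally at 20 mg/kg in 10% DMAC/10% Tween 80 in saline, daily for two weeks, versus vehicle control. Tumor length and width measured by caliper three times weekly; body weight monitored.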

NCI-H460 [14] = assay: Induction of RUNX3 mRNA expression in human NCI-H460 cells after 24 hrs by RT-PCR analysis; type: functional, cell-based
Procedure, shortened: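 NCI-H460 cells in RPMI1640 with 10% FBS were plated and treated the following day. After 24 h, total RNA extracted and 1 µg reverse-transcribed. RUNX3 cDNA amplified with specific primers, run on a 1.5% agarose gel and stained with ethidium bromide. GAPDH served as internal control; SNU16 gastric cells served as positive-control line.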

[15] = Metabolic stability in human liver microsomes assessed as compound remaining at 1 uM after 60 mins by LC-ESI/MS/MS analysis in absence of NADPH; type: ADME; settings: read-out: Stability; procedure, shortened: as §3
[16] = Metabolic stability in human liver microsomes assessed as compound remaining at 1 uM after 60 mins byLC-ESI/MS/MS analysis in presence of NADPH; type: ADME; settings: read-out: Stability; procedure, shortened: as §3
[17] = Metabolic stability in human liver microsomes assessed as compound remaining at 1 uM after 60 mins by LC-ESI/MS/MS analysis in absence of UDPGA; type: ADME; settings: read-out: Stability; procedure, shortened: as §3
[18] = Metabolic stability in human liver microsomes assessed as compound remaining at 1 uM after 60 mins byLC-ESI/MS/MS analysis in presence of UDPGA; type: ADME; settings: read-out: Stability; procedure, shortened: as §3
[19] = AUC(0 to infinity) in Sprague-Dawley rat at 2 mg/kg, iv by LC-MS/MS analysis; type: ADME, organism-based; parameters: time infinity, dose 2 mg/kg, route intravenous; settings: plasma
[20] = Clearance in Sprague-Dawley rat at 2 mg/kg, iv by LC-MS/MS analysis; type: ADME, organism-based; parameters: dose 2 mg/kg, route intravenous; settings: in vivo
Procedure, shortened: (§5)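 Specific pathogen-free male SD rats (10 weeks, 298–315 g), n = 3 per route, single dose 2 mg/kg i.v. or 10 mg/kg p.o. Oral vehicle DMAC/Vitamin E TPGS 80/25% solutol HS 15 (10/10/80); dosing volumes 5 (i.v.) and 10 ml/kg (p.o.). Plasma precipitated with acetonitrile containing carbamazepine internal standard, LC-MS/MS. Noncompartmental analysis of mean profiles; linear-trapezoidal AUC (oral 0–5 h, i.v. to infinity).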

[21] = Volume of distribution at steady state in Sprague-Dawley rat at 2 mg/kg, iv by LC-MS/MS analysis; type: ADME, organism-based; parameters: dose 2 mg/kg, route intravenous; settings: in vivo, read-out: Vdss; procedure, shortened: as §5
[22] = Terminal half life in Sprague-Dawley rat at 2 mg/kg, iv by LC-MS/MS analysis; type: ADME, organism-based; parameters: dose 2 mg/kg, route intravenous; settings: in vivo, read-out: beta t1/2 (converted); procedure, shortened: as §5
[23] = Tmax in Sprague-Dawley rat at 10 mg/kg, po by LC-MS/MS analysis; type: ADME, organism-based; parameters: dose 10 mg/kg, route oral; settings: in vivo; procedure, shortened: as §5
[24] = Cmax in Sprague-Dawley rat at 10 mg/kg, po by LC-MS/MS analysis; type: ADME, organism-based; parameters: dose 10 mg/kg, route oral; settings: in vivo; procedure, shortened: as §5
[25] = AUC (0 to 5 hrs) in Sprague-Dawley rat at 10 mg/kg, po by LC-MS/MS analysis; type: ADME, organism-based; parameters: dose 10 mg/kg, route oral; settings: plasma; procedure, shortened: as §5
[26] = Terminal half life in Sprague-Dawley rat at 10 mg/kg, po by LC-MS/MS analysis; type: ADME, organism-based; parameters: dose 10 mg/kg, route oral; settings: in vivo, read-out: beta t1/2 (converted); procedure, shortened: as §5
[27] = Oral bioavailability in Sprague-Dawley rat at 10 mg/kg by LC-MS/MS analysis; type: ADME, organism-based; settings: in vivo; procedure, shortened: as §5
Mus musculus = assay: Toxicity against BALB/c nude mouse xenografted with human NCI-H460 cells assessed as body weight loss at 20 mg/kg, po administered daily for 2 weeks; type: organism-based; parameters: dose 20 mg/kg, route oral; settings: in vivo, 336 h; procedure, shortened: as §4

| IC50 (Histone deacetylase) [µM] | GI50 (MDA-MB-231) [µM] | GI50 (ACHN) [µM] | GI50 (NCI-H23) [µM] | remaining at 0.5 h, 1 µM [6] [%] | remaining at 0.5 h, 1 µM [7] [%] | remaining at 1 h, 1 µM [8] [%] | remaining at 1 h, 1 µM [9] [%] | remaining at 1 h, 1 µM [10] [%] | remaining at 1 h, 1 µM [11] [%] | Retention_time [12] [min] | Structure (SMILES) | Activity (C2C12) [%] | GI50 [1] [µM] | GI50 [2] [µM] | GI50 [3] [µM] | fold change (FC) (HEK293 [4]) | fold change (FC) (HEK293 [5]) | inhibition in vivo at 20 mg/kg (NCI-H460 [13]) [%] | also measured |
| --- | --- | --- | --- | --- | --- | --- | --- | --- | --- | --- | --- | --- | --- | --- | --- | --- | --- | --- | --- |
| 0.03 | 0.72 | 0.76 | 0.87 | 110 | 88.4 | 116 | 72.7 | 81.3 | 45.7 | 11.335 | COc1cccc(CCCn2cccc(/C=C/C(=O)NO)c2=O)c1 | 142.1 | 0.7 | 1.59 | 1.05 | 0.8 | 1.1 |  |  |
| 0.05 | 0.56 | 0.32 | 0.46 | 104 | 31.5 |  |  |  |  | 12.367 | CCOc1ccccc1CCCn1cccc(/C=C/C(=O)NO)c1=O | 105.5 | 0.18 | 0.66 | 0.47 | 37.2 | 13.7 |  |  |
|  |  |  |  |  |  |  |  |  |  |  | O=C(CCC1=CCN(Cc2ccc(Br)cc2)C1=O)NO |  |  |  |  |  |  | 37.9 |  |
| 0.03 | 0.1 | 0.25 | 0.13 | 100 | 90.3 | 92 | 83.5 | 88.9 | 72.4 | 9.606 | O=C(/C=C/c1cccn(Cc2ccc3ccccc3n2)c1=O)NO | 687.5 | 0.49 | 0.38 | 0.71 | 77.5 | 29.3 | 45.7 | Activity (NCI-H460 [14]): Dose-dependent effect; remaining at 1 h, 1 µM [15]: 74.7%; remaining at 1 h, 1 µM [16]: 75.5%; remaining at 1 h, 1 µM [17]: 95.2%; remaining at 1 h, 1 µM [18]: 99.7%; AUC(0-inf) [19]: 354 ng·h/mL; clearance [20]: 93.3 mL/min/kg; Vd [21]: 14 L/kg; half-life [22]: 4.4 h; Tmax [23]: 0.67 h; Cmax [24]: 142 ng/mL; AUC(0-t) at 4 h [25]: 863 ng·h/mL; half-life [26]: 10.3 h; bioavailability [27]: 48.7%; Activity (Mus musculus): Non-toxic |
